From ChEMBL document CHEMBL3351600, “Sulfur, selenium and tellurium pseudopeptides: synthesis and biological evaluation” (Bioorg Med Chem, 2014)

How the values were obtained:
[1] = Growth inhibition of human RXF393 cells after 48 hrs; type: functional; conditions: RXF 393, 48 h
Summary of the method: (§1)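 NCI-60 human tumour cell line panel screen run at the US National Cancer Institute under its standard cytotoxicity protocol. It covers leukaemia, NSCLC, colon, CNS, melanoma, ovarian, renal, prostate and breast lines. An initial single-dose test was followed by five-dose testing with 48 h compound exposure.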

[2] = Growth inhibition of human UO31 cells after 48 hrs; type: functional; conditions: UO-31, 48 h
Summary of the method: (§2)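 Run by the NCI 58-cell-line screen under its standard cytotoxicity protocol. Compounds were first tested at a single dose, then at five doses. Cells were exposed to compound for 48 h.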

[3] = system: MDA-MB-231; experiment: Growth inhibition of human MDA-MB-231 cells after 48 hrs; type: functional; conditions: MDA-MB-231, 48 h; summary of the method: as §1
[4] = Growth inhibition of human BT549 cells after 48 hrs; type: functional; conditions: BT-549, 48 h; summary of the method: as §1
[5] = system: T47D; experiment: Growth inhibition of human T47D cells after 48 hrs; type: functional; summary of the method: as §2
[6] = Growth inhibition of human LOXIMVI cells after 48 hrs; type: functional; conditions: LOX IMVI; summary of the method: as §1
[7] = Cytotoxicity against human fibroblasts assessed as cell viability after 24 hrs incubation by MTT assay; type: cell-based; conditions: Fibroblast
Summary of the method: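 Cell lines came from DSMZ; primary human fibroblasts served as non-cancer controls. Cells were grown in medium with 10% FCS, seeded at 50,000 cells/ml, and grown 2 days at 37 °C, 10% CO2. Serial dilutions were then added for 24 h. MTT (final 0.5 mg/ml) was added for 2 h. Formazan was pelleted, PBS-washed, dissolved in isopropanol/0.4% HCl and read at 590 nm. Two parallel experiments were run. IC50 was taken as the concentration giving 50% of untreated-control absorbance.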

[8] = Octanol-water partition coefficient, log P of the compound by HPLC analysis; type: physicochemical
Summary of the method: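 Lipophilicity was measured by reversed-phase HPLC on a Nucleosil C18 column with isocratic water/methanol (3:1) at 0.5 ml/min and UV detection at 230 and 245 nm. Dead time was set with thiourea (t0 0.728 min). Retention factor was k = (tR − t0)/t0, and log P came from a calibration against at least six reference compounds.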

[9] = system: Mycolicibacterium phlei; experiment: Antimicrobial activity against Mycobacterium phlei assessed as inhibition at 20 ug/6 mm disk after 1 to 2 days by agar diffusion assay; type: functional
Summary of the method: (§3)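 Standard agar diffusion: 6-mm paper disks loaded with 20 µg of compound were placed on inoculated plates. Inhibition-zone diameter (mm) was read after 1 and 2 days of growth.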

[10] = system: Klebsiella pneumoniae; experiment: Antimicrobial activity against Klebsiella pneumoniae assessed as inhibition at 20 ug/6 mm disk after 1 to 2 days by agar diffusion assay; type: functional; summary of the method: as §3
[11] = Lipophilicity, log K of the compound by HPLC analysis
[12] = system: HL-60(TB); experiment: Growth inhibition of human HL-60(TB) cells after 48 hrs; type: functional; conditions: HL-60, 48 h; summary of the method: as §1
[13] = system: K562; experiment: Growth inhibition of human K562 cells after 48 hrs; type: functional; conditions: K562, 48 h; summary of the method: as §1
[14] = system: NCI-H23; experiment: Growth inhibition of human NCI-H23 cells after 48 hrs; type: functional; conditions: NCI-H23, 48 h; summary of the method: as §1
[15] = system: NCI-H460; experiment: Growth inhibition of human NCI-H460 cells after 48 hrs; type: functional; conditions: NCI-H460, 48 h; summary of the method: as §1
[16] = system: NCI-H522; experiment: Growth inhibition of human NCI-H522 cells after 48 hrs; type: functional; conditions: NCI-H522, 48 h; summary of the method: as §1
[17] = Growth inhibition of human COLO205 cells after 48 hrs; type: functional; conditions: COLO 205, 48 h; summary of the method: as §1
[18] = system: HT-29; experiment: Growth inhibition of human HT-29 cells after 48 hrs; type: functional; conditions: HT-29, 48 h; summary of the method: as §1
[19] = Growth inhibition of human SF539 cells after 48 hrs; type: functional; conditions: SF-539, 48 h; summary of the method: as §1
[20] = system: SNB-19; experiment: Growth inhibition of human SNB19 cells after 48 hrs; type: functional; conditions: SNB-19, 48 h; summary of the method: as §2
[21] = system: SNB-75; experiment: Growth inhibition of human SNB75 cells after 48 hrs; type: functional; conditions: SNB-75, 48 h; summary of the method: as §2
[22] = system: Malme-3M; experiment: Growth inhibition of human MALME-3M cells after 48 hrs; type: functional; summary of the method: as §1
[23] = system: M14; experiment: Growth inhibition of human M14 cells after 48 hrs; type: functional; conditions: M14, 48 h; summary of the method: as §1
[24] = system: SK-MEL-2; experiment: Growth inhibition of human SK-MEL-2 cells after 48 hrs; type: functional; conditions: SK-MEL-2, 48 h; summary of the method: as §1
[25] = system: SK-MEL-28; experiment: Growth inhibition of human SK-MEL-28 cells after 48 hrs; type: functional; conditions: SK-MEL-28, 48 h; summary of the method: as §1
[26] = system: SK-MEL-5; experiment: Growth inhibition of human SK-MEL-5 cells after 48 hrs; type: functional; conditions: SK-MEL-5, 48 h; summary of the method: as §2
[27] = Growth inhibition of human UACC62 cells after 48 hrs; type: functional; conditions: UACC-62, 48 h; summary of the method: as §2
[28] = system: IGROV-1; experiment: Growth inhibition of human IGROV1 cells after 48 hrs; type: functional; conditions: IGROV-1, 48 h; summary of the method: as §1
[29] = Growth inhibition of human OVCAR3 cells after 48 hrs; type: functional; conditions: OVCAR-3, 48 h; summary of the method: as §1
[30] = system: SK-OV-3; experiment: Growth inhibition of human SKOV3 cells after 48 hrs; type: functional; conditions: SK-OV-3, 48 h; summary of the method: as §2
[31] = system: 786-0; experiment: Growth inhibition of human 786-0 cells after 48 hrs; type: functional; conditions: 786-0, 48 h; summary of the method: as §1
[32] = read-out: pLC50 (the source's name) (converted)

## COc1ccc(N(CC(=O)NCCC[Te]c2ccccc2)C(=O)c2ccccc2)cc1
[1]
  GI50: 12 µM
  LC50: 75.9 µM
[1]; read-out: pTGI (converted)
  TGI: 30.2 µM
[2]
  GI50: 2.75 µM
  LC50: 95.5 µM
[2]; read-out: pTGI (converted)
  TGI: 11 µM
[3]
  GI50: 2.63 µM
  LC50: > 100 µM
[3]; read-out: pTGI (converted)
  TGI: 4.79 µM
[4]
  GI50: 2.4 µM
  LC50 (concentration killing 50% of cells): > 100 µM
[4]; read-out: pTGI (converted)
  TGI: 8.71 µM
[5]
  GI50: 3.39 µM
  LC50: > 100 µM
[5]; read-out: pTGI (converted)
  TGI: 21.4 µM
[6]
  GI50: 3.72 µM
  LC50: 100 µM
[6]; read-out: pTGI (converted)
  TGI: 14.1 µM
[7]
  IC50: 7.5 µM
[8]
  logP: 1.72
[9]
  diameter of the inhibition zone (DIZ): 17 mm
[10]
  diameter of the inhibition zone (DIZ): 12 mm
[11]
  log K: -0.65
[12]
  GI50: 2.14 µM
[12]; [32]
  CC50: > 100 µM
[12]; read-out: pTGI (converted)
  TGI: 5.75 µM
[13]
  GI50: 5.13 µM
[13]; [32]
  CC50: > 100 µM
[13]; read-out: pTGI (converted)
  TGI: > 100 µM
[14]
  GI50: 3.16 µM
[14]; [32]
  CC50: > 100 µM
[14]; read-out: pTGI (converted)
  TGI: 9.33 µM
[15]
  GI50: 0.537 µM
[15]; [32]
  CC50: 8.71 µM
[15]; read-out: pTGI (converted)
  TGI: 2.4 µM
[16]
  GI50: 3.09 µM
[16]; [32]
  CC50: 53.7 µM
[16]; read-out: pTGI (converted)
  TGI: 8.71 µM
[17]
  GI50: 2.57 µM
[17]; [32]
  CC50: > 100 µM
[17]; read-out: pTGI (converted)
  TGI: 6.03 µM
[18]
  GI50: 3.8 µM
[18]; [32]
  CC50: > 100 µM
[18]; read-out: pTGI (converted)
  TGI: > 100 µM
[19]
  GI50: 2.29 µM
[19]; [32]
  CC50: 28.8 µM
[19]; read-out: pTGI (converted)
  TGI: 6.03 µM
[20]
  GI50: 4.07 µM
[20]; [32]
  CC50: > 100 µM
[20]; read-out: pTGI (converted)
  TGI: 58.9 µM
[21]
  GI50: 2.57 µM
[21]; [32]
  CC50: 39.8 µM
[21]; read-out: pTGI (converted)
  TGI: 9.55 µM
[22]
  GI50: 16.6 µM
[22]; [32]
  CC50: 72.4 µM
[22]; read-out: pTGI (converted)
  TGI: 34.7 µM
[23]
  GI50: 4.17 µM
[23]; [32]
  CC50: 63.1 µM
[23]; read-out: pTGI (converted)
  TGI: 15.5 µM
[24]
  GI50: 4.17 µM
[24]; [32]
  CC50: > 100 µM
[24]; read-out: pTGI (converted)
  TGI: 15.1 µM
[25]
  GI50: 4.17 µM
[25]; [32]
  CC50: 45.7 µM
[25]; read-out: pTGI (converted)
  TGI: 15.5 µM
[26]
  GI50: 2.4 µM
[26]; [32]
  CC50: 24.5 µM
[26]; read-out: pTGI (converted)
  TGI: 6.03 µM
[27]
  GI50: 2.51 µM
[27]; [32]
  CC50: 43.7 µM
[27]; read-out: pTGI (converted)
  TGI: 7.59 µM
[28]
  GI50: 2.88 µM
[28]; [32]
  CC50: 55 µM
[28]; read-out: pTGI (converted)
  TGI: 8.32 µM
[29]
  GI50: 5.75 µM
[29]; [32]
  CC50: 56.2 µM
[29]; read-out: pTGI (converted)
  TGI: 20 µM
[30]
  GI50: 2.57 µM
[30]; [32]
  CC50: 35.5 µM
[30]; read-out: pTGI (converted)
  TGI: 6.03 µM
[31]
  GI50: 5.13 µM
  LC50: 64.6 µM
[31]; read-out: pTGI (converted)
  TGI: 19.5 µM
